Test results: ChEMBL document CHEMBL4765291, “Design, synthesis and biological evaluation of novel 3,4-dihydro-2(1H)-quinolinone derivatives as potential chitin synthase inhibitors and antifungal agents” (Eur J Med Chem, 2020)
pIC50, pKi: −log10 of the molar value. In brackets after ≈: the same amount, converted by molar mass.

What was measured:
Cryptococcus neoformans [1] = test: Antifungal activity against Cryptococcus neoformans ATCC 32719 incubated for 48 hrs by two-fold broth dilution analysis; assay type: functional
Method in brief: (§1)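 Stock solutions in DMSO, diluted to 0.25–512 µg/mL; two-fold serial broth dilution in 96-well plates. Fungi grown on modified Sabouraud chloramphenicol agar (1% peptone, 2% glucose, […]). Incubated 48 h at 37 °C, then MIC (µg/mL) recorded. Fluconazole and polyoxin B as positive controls; each group tested in triplicate.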

Proteus vulgaris = test: Antibacterial activity against Bacillus proteus ATCC 8427; assay type: functional
Method in brief: (§2)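 Two-fold serial broth dilution in 96-well plates following National Committee standards; compounds tested at different concentrations. Medium: beef extract peptone (1% peptone, 0.3% beef extract, 0.5% NaCl). Incubation 18–24 h. MIC recorded; streptomycin and norfloxacin as control drugs; each group tested in triplicate.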

Candida albicans [2] = test: Synergistic antifungal activity against Candida albicans ATCC 76615 assessed as fractional inhibitory concentration index in presence of Polyoxin B by checkerboard method; assay type: functional
Method in brief: (§3)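 Checkerboard combined with two-fold broth dilution, pairing test compound with fluconazole or polyoxin B. FIC index = (MIC A combined/MIC A alone) + (MIC B combined/MIC B alone); >2 antagonistic, 1–2 additive, ≤1 synergistic. Three independent repeats.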

Candida albicans [3] = test: Antifungal activity against Candida albicans ATCC 76615 incubated for 48 hrs by two-fold broth dilution analysis; assay type: functional; method in brief: as §1
Aspergillus flavus [4] = test: Synergistic antifungal activity against Aspergillus flavus ATCC 16870 assessed as fractional inhibitory concentration index in presence of fluconazole by checkerboard method; assay type: functional; method in brief: as §3
Pseudomonas aeruginosa = test: Antibacterial activity against Pseudomonas aeruginosa ATCC 9027; assay type: functional; method in brief: as §2
Staphylococcus aureus [5] = test: Antibacterial activity against Staphylococcus aureus ATCC 25923; assay type: functional; method in brief: as §2
Aspergillus fumigatus [6] = test: Synergistic antifungal activity against Aspergillus fumigatus GIMCC 3.19 assessed as fractional inhibitory concentration index in presence of Polyoxin B by checkerboard method; assay type: functional; method in brief: as §3
Escherichia coli = test: Antibacterial activity against Escherichia coli JM 109
Candida albicans [7] = test: Synergistic antifungal activity against Candida albicans ATCC 76615 assessed as fractional inhibitory concentration index in presence of fluconazole by checkerboard method; assay type: functional; method in brief: as §3
Aspergillus fumigatus [8] = test: Synergistic antifungal activity against Aspergillus fumigatus GIMCC 3.19 assessed as fractional inhibitory concentration index in presence of fluconazole by checkerboard method; assay type: functional; method in brief: as §3
Bacillus subtilis = test: Antibacterial activity against Bacillus subtilis ATCC 6633; assay type: functional; method in brief: as §2
Aspergillus flavus [9] = test: Antifungal activity against Aspergillus flavus ATCC 16870 incubated for 48 hrs by two-fold broth dilution analysis; assay type: functional; method in brief: as §1
Candida tropicalis = test: Inhibition of Candida tropicalis ATCC 750 chitin synthase at 300 ug/ml using UDP-GlcNAc as substrate relative to control; conditions: dose 300.0 µg/ml
Method in brief: (§4)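 Chitin synthase prepared from C. tropicalis ATCC 750 by low- and high-speed centrifugation. DMSO stocks (10 mg/mL) diluted in 50 mM Tris-HCl pH 7.5; test concentrations 300–9.375 µg/mL. Chitin synthesized in WGA-coated wells, bound with WGA-HRP, washed, developed with TMB/H2O2, stopped with 2 M H2SO4, OD read. Duplicate; polyoxin B positive control.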

Candida albicans [10] = test: Antifungal activity against Candida albicans ATCC 90023 incubated for 48 hrs by two-fold broth dilution analysis; assay type: functional; method in brief: as §1
Aspergillus fumigatus [11] = test: Antifungal activity against Aspergillus fumigatus GIMCC 3.19 incubated for 48 hrs by two-fold broth dilution analysis; assay type: functional; method in brief: as §1
Candida albicans [12] = test: Synergistic antifungal activity against Candida albicans ATCC 90023 assessed as fractional inhibitory concentration index in presence of Polyoxin B by checkerboard method; assay type: functional; method in brief: as §3
Cryptococcus neoformans [13] = test: Synergistic antifungal activity against Cryptococcus neoformans ATCC 32719 assessed as fractional inhibitory concentration index in presence of Polyoxin B by checkerboard method; assay type: functional; method in brief: as §3
Staphylococcus aureus [14] = test: Antibacterial activity against methicillin-resistant Staphylococcus aureus N. 315; assay type: functional
Method in brief: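 Two-fold serial broth dilution in 96-well plates per national clinical standard; beef extract peptone medium (1% peptone, 0.3% beef extract, 0.5% NaCl, […]). Compounds from DMSO stock diluted to test concentrations; incubation 18–24 h. MIC recorded; each group tested independently in triplicate.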

Cryptococcus neoformans [15] = test: Synergistic antifungal activity against Cryptococcus neoformans ATCC 32719 assessed as fractional inhibitory concentration index in presence of fluconazole by checkerboard method; assay type: functional; method in brief: as §3
Aspergillus flavus [16] = test: Synergistic antifungal activity against Aspergillus flavus ATCC 16870 assessed as fractional inhibitory concentration index in presence of Polyoxin B by two-fold broth dilution checkerboard method; assay type: functional; method in brief: as §3
[17] = Inhibition of Candida tropicalis ATCC 750 chitin synthase using UDP-GlcNAc as substrate; method in brief: as §4
Candida albicans [18] = test: Synergistic antifungal activity against Candida albicans ATCC 90023 assessed as fractional inhibitory concentration index in presence of fluconazole by checkerboard method; assay type: functional; method in brief: as §3
[19] = Noncompetitive inhibition of Candida tropicalis ATCC 750 chitin synthase using […] as substrate by Lineweaver-Burk plot
Method in brief: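 Same WGA-capture chitin synthase assay, run with UDP-GlcNAc at 0.5, 1.0, 1.5 and 2.0 mM and inhibitor at 0, 0.032, 0.126 and 0.25 mM. Inhibition type read from Lineweaver-Burk plots; Ki taken from the intersection of the lines.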

Row | SMILES | MIC (Cryptococcus neoformans [1]) | MIC (Proteus vulgaris) | fractional inhibitory concentration index (FICI) (Candida albicans [2]) | MIC (Candida albicans [3]) | fractional inhibitory concentration index (FICI) (Aspergillus flavus [4]) | MIC (Pseudomonas aeruginosa) | MIC (Staphylococcus aureus [5]) | fractional inhibitory concentration index (FICI) (Aspergillus fumigatus [6]) | MIC (Escherichia coli) | fractional inhibitory concentration index (FICI) (Candida albicans [7]) | fractional inhibitory concentration index (FICI) (Aspergillus fumigatus [8]) | MIC (Bacillus subtilis) | MIC (Aspergillus flavus [9]) | inhibition (Candida tropicalis) | MIC (Candida albicans [10]) | MIC (Aspergillus fumigatus [11]) | fractional inhibitory concentration index (FICI) (Candida albicans [12]) | fractional inhibitory concentration index (FICI) (Cryptococcus neoformans [13]) | MIC (Staphylococcus aureus [14]) | pIC50 [17] | also measured
1 | COc1ccccc1NC(=O)/C=C/C(=O)NC1Cc2ccccc2NC1=O (stereo not given) | 8 µg/mL (≈ 21.9 µM) | 256 µg/mL (≈ 701 µM) | 0.5 | 1 µg/mL (≈ 2.74 µM) | 1 | 512 µg/mL (≈ 1400 µM) | 128 µg/mL (≈ 350 µM) | 0.375 | 256 µg/mL (≈ 701 µM) | 0.75 | 0.375 | 256 µg/mL (≈ 701 µM) | 2 µg/mL (≈ 5.47 µM) | 82.3% | 1 µg/mL (≈ 2.74 µM) | 4 µg/mL (≈ 10.9 µM) | 0.375 | 1 | 256 µg/mL (≈ 701 µM) | 3.80 | fractional inhibitory concentration index (FICI) (Cryptococcus neoformans [15]): 0.5; fractional inhibitory concentration index (FICI) (Aspergillus flavus [16]): 0.75; fractional inhibitory concentration index (FICI) (Candida albicans [18]): 0.5
2 | Cc1cccc(NC(=O)/C=C/C(=O)NC2Cc3ccccc3NC2=O)c1 (stereo not given) | 64 µg/mL (≈ 183 µM) | 256 µg/mL (≈ 733 µM) | 1 | 2 µg/mL (≈ 5.72 µM) | 1.5 | 512 µg/mL (≈ 1470 µM) | 128 µg/mL (≈ 366 µM) | 0.75 | 512 µg/mL (≈ 1470 µM) | 1.5 | 0.75 | 256 µg/mL (≈ 733 µM) | 2 µg/mL (≈ 5.72 µM) | 78.3% | 1 µg/mL (≈ 2.86 µM) | 4 µg/mL (≈ 11.4 µM) | 0.375 | 2 | 512 µg/mL (≈ 1470 µM) | 4.05 | pKi [19]: 3.92; fractional inhibitory concentration index (FICI) (Cryptococcus neoformans [15]): 1.5; fractional inhibitory concentration index (FICI) (Aspergillus flavus [16]): 1; fractional inhibitory concentration index (FICI) (Candida albicans [18]): 0.5
3 | COc1ccc(NC(=O)/C=C/C(=O)NC2Cc3ccccc3NC2=O)cc1 (stereo not given) | 16 µg/mL (≈ 43.8 µM) | 256 µg/mL (≈ 701 µM) |  | 2 µg/mL (≈ 5.47 µM) |  | 512 µg/mL (≈ 1400 µM) | 128 µg/mL (≈ 350 µM) |  | 512 µg/mL (≈ 1400 µM) |  |  | 256 µg/mL (≈ 701 µM) | 2 µg/mL (≈ 5.47 µM) | 74.6% | 1 µg/mL (≈ 2.74 µM) | 4 µg/mL (≈ 10.9 µM) |  |  | 256 µg/mL (≈ 701 µM) | 3.68 | 
